Drawing on ChEMBL document CHEMBL1123129, “Hypolipidemic activity of indan-1,3-dione derivatives in rodents” (J Med Chem, 1985), this text covers Control for one compound.

Assay [1] concerns the target Acetyl-CoA carboxylase 1 (Mus musculus) (UniProt Q5SWU9). As to the kind of experiment: In Vivo effect for the hypolipidemic activity on Acetyl-CoA carboxylase in CF1 mice after 16 days administered orally at a dose of 20 mg/kg. The assay is classed as functional, organism-based. Also on record: dose 20 mg/kg. An outline of the steps:
(§1)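 CF1 male mice are dosed orally at 10–60 mg/kg per day for 16 days, with 1% CMC as the control vehicle. Liver is homogenized at 10% in 0.25 M sucrose + 0.001 M EDTA, pH 7.2. Enzymes are assayed by literature methods, with Lowry protein. Activity is given as % of control (X ± SD, N = 6), with p from Student's t test.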

In assay [2] the test system is Rattus norvegicus. As to the kind of experiment: Compound was evaluated for the hypolipidemic activity at 20 mg/kg per day orally for 14 days on neutral lipids content in rat HDL. The assay is classed as functional. The settings on record: route oral. A digest of the protocol: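 Male Sprague–Dawley rats (~300 g) were dosed orally each day. Blood was drawn from the abdominal vein. Lipoprotein fractions (chylomicron, VLDL, LDL, HDL) were separated by the Hatch–Lees and Havel methods. Each fraction was assayed for cholesterol, triglyceride (enzymatic kit), neutral lipids, phospholipids and Lowry protein. Values are % of 1% CMC vehicle control, N = 6.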

Assay [3] deals with Rattus norvegicus. The assay is described as follows: Compound was evaluated for the hypolipidemic activity at 20 mg/kg per day orally for 14 days on neutral lipids content in rat feces. The assay is classed as functional. The settings on record: route oral. An outline of the steps:
(§2)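 Male Sprague–Dawley rats were dosed orally for 14 days. Liver, small intestine and a 24-h fecal collection were lipid-extracted. Extracts were assayed for cholesterol (modified Liebermann–Burchard), triglyceride (enzymatic kit), neutral lipids, phospholipids and protein. Values are % of 1% CMC vehicle control, mean ± SD, N = 6.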

The test system of assay [4] is Mus musculus. The assay is described as follows: In Vivo effect for the hypolipidemic activity on Hepatic lipoprotein lipase in CF1 mice after 16 days administered orally at a dose of 60 mg/kg. The assay is classed as functional. The settings on record: route oral. An outline of the steps: as §1
Assay [5] deals with Rattus norvegicus. As to the kind of experiment: Compound was evaluated for the hypolipidemic activity at 20 mg/kg per day orally for 14 days on cholesterol content in rat feces. The settings on record: route oral. The assay is classed as functional. A digest of the protocol:
as §2

Assay [6] concerns the target T1, 3-hydroxy-3-methylglutaryl-coenzyme A reductase (Mus musculus) (UniProt Q01237).
T1 sequence (whole entry): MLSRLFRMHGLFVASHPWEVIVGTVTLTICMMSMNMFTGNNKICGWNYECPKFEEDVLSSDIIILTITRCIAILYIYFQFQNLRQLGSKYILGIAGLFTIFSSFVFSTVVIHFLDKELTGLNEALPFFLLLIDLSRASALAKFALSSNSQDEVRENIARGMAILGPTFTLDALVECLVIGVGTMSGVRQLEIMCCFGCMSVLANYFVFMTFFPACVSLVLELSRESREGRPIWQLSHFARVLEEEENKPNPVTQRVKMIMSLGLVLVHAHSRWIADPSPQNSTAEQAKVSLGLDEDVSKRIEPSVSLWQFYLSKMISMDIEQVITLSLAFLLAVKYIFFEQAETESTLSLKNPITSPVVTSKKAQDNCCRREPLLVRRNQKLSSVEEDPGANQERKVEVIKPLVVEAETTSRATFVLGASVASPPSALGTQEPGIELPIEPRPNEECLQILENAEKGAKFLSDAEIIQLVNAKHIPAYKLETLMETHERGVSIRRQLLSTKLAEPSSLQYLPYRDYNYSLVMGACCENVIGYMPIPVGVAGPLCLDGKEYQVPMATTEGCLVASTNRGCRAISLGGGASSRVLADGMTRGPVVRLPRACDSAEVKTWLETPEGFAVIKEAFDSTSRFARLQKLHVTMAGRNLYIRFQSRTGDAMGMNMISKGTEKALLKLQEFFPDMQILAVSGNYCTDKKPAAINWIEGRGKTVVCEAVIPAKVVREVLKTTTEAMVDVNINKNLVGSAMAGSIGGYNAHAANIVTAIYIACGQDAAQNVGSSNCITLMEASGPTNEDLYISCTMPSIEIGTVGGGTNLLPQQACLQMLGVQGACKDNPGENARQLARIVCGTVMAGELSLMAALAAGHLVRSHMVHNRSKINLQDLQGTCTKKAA
The assay is described as follows: In Vitro evaluation for the CF1 liver enzyme activity on HMG-CoA reductase at concentration 100 uM. A digest of the protocol: (§3)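 Liver was taken from CF1 male mice and made into 10% homogenates, which were incubated with test compound at 50, 100 or 200 µM. Each enzyme was assayed by its literature method, and protein was measured by Lowry. N = 6. Activity is expressed as % of untreated control ± SD.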

The target of assay [7] is T2, ATP-citrate synthase (Mus musculus) (UniProt Q91V92).
T2 sequence (whole entry): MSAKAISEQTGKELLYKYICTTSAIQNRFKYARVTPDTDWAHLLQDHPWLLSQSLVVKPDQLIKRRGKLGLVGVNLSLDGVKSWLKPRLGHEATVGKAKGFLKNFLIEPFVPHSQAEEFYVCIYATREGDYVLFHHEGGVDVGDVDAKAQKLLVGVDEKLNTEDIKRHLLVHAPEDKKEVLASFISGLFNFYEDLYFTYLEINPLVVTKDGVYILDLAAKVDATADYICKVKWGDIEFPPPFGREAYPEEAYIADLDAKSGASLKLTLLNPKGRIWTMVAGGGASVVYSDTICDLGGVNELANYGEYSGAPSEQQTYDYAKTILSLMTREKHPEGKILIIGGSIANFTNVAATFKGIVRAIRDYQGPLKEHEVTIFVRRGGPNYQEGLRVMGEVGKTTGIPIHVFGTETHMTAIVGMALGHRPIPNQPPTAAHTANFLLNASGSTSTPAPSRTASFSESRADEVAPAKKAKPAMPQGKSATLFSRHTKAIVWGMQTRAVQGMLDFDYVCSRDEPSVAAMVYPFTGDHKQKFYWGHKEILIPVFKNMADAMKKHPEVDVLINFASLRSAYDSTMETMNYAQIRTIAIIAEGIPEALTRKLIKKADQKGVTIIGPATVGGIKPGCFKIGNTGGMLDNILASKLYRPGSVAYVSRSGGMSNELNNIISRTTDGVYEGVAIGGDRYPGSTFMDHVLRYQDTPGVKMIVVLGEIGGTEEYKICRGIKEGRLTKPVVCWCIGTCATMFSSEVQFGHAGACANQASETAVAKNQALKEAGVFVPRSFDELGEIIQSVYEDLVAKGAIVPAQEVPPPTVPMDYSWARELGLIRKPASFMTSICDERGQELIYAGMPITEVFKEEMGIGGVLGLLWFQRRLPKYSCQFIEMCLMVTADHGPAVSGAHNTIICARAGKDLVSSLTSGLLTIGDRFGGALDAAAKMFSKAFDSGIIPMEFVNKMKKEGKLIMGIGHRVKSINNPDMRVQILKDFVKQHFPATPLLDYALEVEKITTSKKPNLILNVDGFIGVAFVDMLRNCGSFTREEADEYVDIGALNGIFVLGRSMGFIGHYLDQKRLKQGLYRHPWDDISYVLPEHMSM
The assay is described as follows: In Vitro evaluation for the CF1 liver enzyme activity on ATP-dependent citrate exchange at concentration 50 uM. An outline of the steps: as §3

Assay [8] has as its system Mus musculus. The assay is described as follows: Compound was evaluated for the hypolipidemic activity in CF1 male mice at a dose of 60 mg/kg orally for Serum cholesterol at 16th day. The assay is classed as functional. The settings on record: route oral. An outline of the steps: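 CF1 male mice received the agent orally in 1% CMC at 10–60 mg/kg per day. Tail-vein blood was taken on days 9 and 16. Serum cholesterol was measured by modified Liebermann–Burchard on duplicate 25-µL samples, and serum triglyceride on day 16 in duplicate 50-µL samples. Values are % of vehicle control, mean ± SD, N = 6; Student's t test.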

In the case of `COc1ccc(C2C(=O)c3ccccc3C2=O)cc1` [ANISINDIONE], the Control in assay [1] amounted to 107%; in the assay on Rattus norvegicus [2], 113%; in the assay with Rattus norvegicus [3] it was 101%; in the assay with Mus musculus [4] it was 89%; with Rattus norvegicus [5], 187%; in assay [6] it was 109%. Besides, the Control in assay [7] was 72%; with Mus musculus [8] it was 62%.
